Assay results reported in ChEMBL document CHEMBL4145582, “Cytotoxic and Antibacterial Eremophilane Sesquiterpenes from the Marine-Derived Fungus Cochliobolus lunatus SCSIO41401” (J Nat Prod, 2018).

Legend:
Escherichia coli = test: Antimicrobial activity against Escherichia coli ATCC 25922 after 24 hrs by serial dilution method; type: functional; conditions: ATCC 25922, 24 h
Method in brief: (§1)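 Serial broth dilution in 96-well microtiter plates. Compounds and controls are dissolved in DMSO as stock. Bacteria are grown overnight at 37 °C, then diluted to 10^6 cfu/mL. E. coli and S. aureus are grown in Luria–Bertani broth. P. multocida and E. rhusiopathiae are grown in trypticase soy broth with 10% calf serum. Plates are incubated at 37 °C for 24 h and read at 630 nm.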

SGC-7901 = test: Cytotoxicity against human SGC7901 cells after 6 days by MTT assay; type: functional, cell-based; conditions: SGC-7901, 144 h
Method in brief: (§2)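 HepG-2 and SGC7901 cells; growth inhibition read by MTT method, with 5-fluorouracil as positive control.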

Staphylococcus aureus = test: Antimicrobial activity against Staphylococcus aureus subsp. aureus Rosenbach ATCC 25923 after 24 hrs by serial dilution method; type: functional; conditions: Rosenbach ATCC 25923, 24 h; method in brief: as §1
HepG2 = test: Cytotoxicity against human HepG2 cells after 6 days by MTT assay; type: functional, cell-based; conditions: HepG2, 144 h; method in brief: as §2
[1] = test system: Erysipelothrix rhusiopathiae; test: Antimicrobial activity against Erysipelothrix rhusiopathiae ATCC 19414 after 24 hrs by serial dilution method; type: functional; conditions: ATCC 19414, 24 h; method in brief: as §1
OS-RC-2 = test: Cytotoxicity against human OS-RC2 cells after 72 hrs by CCK8 assay; type: functional, cell-based; conditions: OS-RC-2, 72 h
Method in brief: (§3)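 Renal cancer lines ACHN, 786-O and OS-RC-2; cell viability read by CCK-8 assay, with sorafenib as positive control.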

Pasteurella multocida = test: Antimicrobial activity against Pasteurella multocida subsp. multocida ATCC 43137 after 24 hrs by serial dilution method; type: functional; conditions: ATCC 43137, 24 h; method in brief: as §1
ACHN = test: Cytotoxicity against human ACHN cells after 72 hrs by CCK8 assay; type: functional, cell-based; method in brief: as §3
786-0 = test: Cytotoxicity against human 786-O cells after 72 hrs by CCK8 assay; type: functional, cell-based; conditions: 786-0, 72 h; method in brief: as §3

In the case of `CC[C@@H]1OC(=O)c2cc(O)ccc21`, the MIC (Escherichia coli) is reported as greater than 100 µg/mL, the IC50 (SGC-7901) is reported as greater than 50 µM and the MIC (Staphylococcus aureus) is reported as greater than 100 µg/mL. The IC50 (HepG2) was greater than 50 µM, the MIC [1] was greater than 100 µg/mL and the IC50 (OS-RC-2) was greater than 50 µM. It also gave an MIC (Pasteurella multocida) greater than 100 µg/mL, an IC50 (ACHN) greater than 50 µM and an IC50 (786-0) greater than 50 µM.
